# Results: ChEMBL document CHEMBL4265933, “Rationally designed divalent caffeic amides inhibit amyloid-β fibrillization, induce fibril dissociation, and ameliorate cytotoxicity” (Eur J Med Chem, 2018)
# Calls of active or inactive are those of the source. The calls are words filed in the database; no cut-off is given here.
# Key:
# [1] = biological target: T1, Amyloid-beta precursor protein (Homo sapiens, UniProt P05067); assay: Inhibition of amyloid beta (1 to 42) (unknown origin) assessed as fibril formation at 10 uM incubated with agitation for 1 min every hr measured over 80 hrs by thioflavin-T assay relative to control; set-up: scale not given: the % may be the effect or the level left
# T1 sequence (P05067 whole entry): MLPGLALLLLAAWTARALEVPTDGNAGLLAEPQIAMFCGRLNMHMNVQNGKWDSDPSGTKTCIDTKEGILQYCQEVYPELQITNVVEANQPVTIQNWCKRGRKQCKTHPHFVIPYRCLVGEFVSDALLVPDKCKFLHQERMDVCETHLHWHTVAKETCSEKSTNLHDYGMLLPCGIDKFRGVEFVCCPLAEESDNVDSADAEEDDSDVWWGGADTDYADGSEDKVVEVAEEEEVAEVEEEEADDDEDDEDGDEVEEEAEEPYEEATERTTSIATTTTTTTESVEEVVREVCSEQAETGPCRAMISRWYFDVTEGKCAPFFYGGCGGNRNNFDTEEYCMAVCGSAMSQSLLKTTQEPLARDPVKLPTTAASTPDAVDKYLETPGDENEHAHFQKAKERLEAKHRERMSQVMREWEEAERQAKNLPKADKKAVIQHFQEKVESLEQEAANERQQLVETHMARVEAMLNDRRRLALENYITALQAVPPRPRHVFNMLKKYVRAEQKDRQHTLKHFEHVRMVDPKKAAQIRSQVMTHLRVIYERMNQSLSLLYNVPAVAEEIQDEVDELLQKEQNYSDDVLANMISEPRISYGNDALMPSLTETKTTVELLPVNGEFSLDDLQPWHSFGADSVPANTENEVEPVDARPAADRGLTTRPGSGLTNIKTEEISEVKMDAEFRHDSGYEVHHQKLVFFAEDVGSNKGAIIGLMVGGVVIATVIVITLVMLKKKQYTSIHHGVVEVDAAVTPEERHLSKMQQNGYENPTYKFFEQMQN
# [2] = biological target: T1, Amyloid-beta precursor protein; assay: Inhibition of amyloid beta (1 to 42) fibrillization (unknown origin) at 12.5 to 25 uM incubated with agitation for 1 min every hr measured over 80 hrs by transmission electron microscopy
# Procedure, shortened: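 End-point Aβ(1–42) products after 80 h ThT incubation (50 µM peptide, 37 °C) with 12.5 or 25 µM compound were applied to Formvar carbon-coated copper grids for 5 min. Grids were water-washed and stained with 2% uranyl acetate. Imaging was by TEM at 120 kV.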
# [3] = test system: Caenorhabditis elegans; assay: Protection against amyloid beta aggregation-induced paralysis in Caenorhabditis elegans CL4176 assessed as median survival time of worms at 40 uL pretreated with compound at 16 degC for 20 hrs followed by raising temperature to 25 degC (reference value: 42.2 hrs); assay type: functional
# [4] = test system: SH-SY5Y; assay: Neuroprotective activity against amyloid beta (1 to 42 residues) induced cytotoxicity in human SH-SY5Y cells assessed as protection against amyloid beta (1 to 42 residues) induced decrease in cell viability at 25 uM after 24 hrs by LDH assay relative to control; assay type: functional
# Procedure, shortened: (§1)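 SH-SY5Y cells (DMEM/F12, 5% FBS, 37 °C, 5% CO2) were seeded at 10,000 cells/well for 24 h, then switched to serum-free medium. Cells received 10 µL end-point Aβ(1–42) ThT-assay product (peptide co-incubated with compound) for 24 h. Cleared medium was incubated with LDH substrate 30 min at room temperature, dark, and read at 490 nm. Cell-free background was subtracted; 2% Triton X-100 lysis set 100% cytotoxicity. Triplicate.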
# [5] = test system: SH-SY5Y; assay: Neuroprotective activity against amyloid beta (1 to 42 residues) induced cytotoxicity in human SH-SY5Y cells assessed as protection against amyloid beta (1 to 42 residues) induced decrease in cell viability at 0.01 uM after 24 hrs by LDH assay relative to control; assay type: functional; procedure, shortened: as §1
# [6] = test system: SH-SY5Y; assay: Neuroprotective activity against amyloid beta (1 to 42 residues) induced cytotoxicity in human SH-SY5Y cells assessed as protection against amyloid beta (1 to 42 residues) induced decrease in cell viability after 24 hrs by LDH assay; assay type: functional, cell-based; procedure, shortened: as §1
# [7] = biological target: T1, Amyloid-beta precursor protein; assay: Inhibition of amyloid beta (1 to 42) fibrillization (unknown origin) incubated with agitation for 1 min every hr measured over 80 hrs by thioflavin-T assay
# [8] = test system: SH-SY5Y; assay: Neuroprotective activity against preformed amyloid beta (1 to 42 residues) fibril induced cytotoxicity in human SH-SY5Y cells assessed as protection against amyloid beta (1 to 42 residues) induced decrease in cell viability at 25 uM after 24 hrs by LDH assay; assay type: functional, cell-based
# Procedure, shortened: (§2)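 Preformed fibrils: 0.1 mg Aβ(1–42) in 6 µL DMSO was diluted into 880 µL 20 mM PB pH 7.4 and shaken ≥4 days. Fibrils were then held with 0, 25, 50 or 100 µM compound. SH-SY5Y cells in serum-free medium received 10 µL sample for 24 h. LDH release was read at 490 nm, background-subtracted, and normalized to 2% Triton X-100 lysis as 100%.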
# [9] = biological target: T1, Amyloid-beta precursor protein; assay: Inhibition of amyloid beta (1 to 42) (unknown origin) assessed as fibril formation at 3.1 uM incubated with agitation for 1 min every hr measured over 80 hrs by thioflavin-T assay relative to control; set-up: scale not given: the % may be the effect or the level left
# Procedure, shortened: (§3)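 Synthetic Aβ(1–42) taken up in DMSO, diluted to 50 μM in 20 mM PB pH 7.4 (final DMSO 1.5%) with 5 μM ThT, compound 0.01–100 μM. Incubated at 37 °C with 1 min agitation hourly for 80 h. ThT read at ex 442/em 485 nm. The 80 h signal, buffer-subtracted, normalized to Aβ alone. Independent triplicates, SEM; IC50 fitted to Y=100/(1+10^(X−LogIC50)).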
# [10] = test system: SH-SY5Y; assay: Neuroprotective activity against preformed amyloid beta (1 to 42 residues) fibril induced cytotoxicity in human SH-SY5Y cells assessed as protection against amyloid beta (1 to 42 residues) induced cell viability at 100 uM after 24 hrs by LDH assay (reference value: 17%); assay type: functional; procedure, shortened: as §2
# [11] = biological target: T1, Amyloid-beta precursor protein; assay: Disaggregation of amyloid beta (1 to 42 residues) (unknown origin) preformed fibrils at 100 uM measured immediately by transmission electron microscopy
# Procedure, shortened: (§4)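 Aβ(1–42) made by Fmoc solid-phase synthesis and HPLC-purified. Fibrils preformed by dissolving 0.1 mg peptide in DMSO, diluting in 20 mM PB pH 7.4, and shaking for at least 4 days. Fibrils mixed with compound (100 μM), sampled at time 0 or after 14 days, placed on carbon-coated grids, stained with 2% uranyl acetate and imaged by TEM at 120 kV.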
# [12] = test system: Caenorhabditis elegans; assay: Protection against amyloid beta aggregation-induced paralysis in Caenorhabditis elegans CL4176 assessed as survival rate of worms at 40 uL pretreated with compound at 16 degC for 20 hrs followed by raising temperature to 25 degC and measured at 26 hrs relative to control; assay type: functional
# Procedure, shortened: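 About 130 eggs of transgenic C. elegans CL4176 (muscle myo-3p::Aβ(1–42)) were grown at 16 °C on NGM plates with E. coli OP50. Plates were pretreated with 40 µL of a 6.27 mM compound solution; nematode growth medium served as buffer control. Temperature was raised to 25 °C at L4. Unparalysed worms (~100–130 per condition) were counted every 2 h. Five trials.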
# [13] = biological target: T1, Amyloid-beta precursor protein; assay: Disaggregation of amyloid beta (1 to 42 residues) (unknown origin) preformed fibrils up to 100 uM measured immediately by Western blot analysis
# Procedure, shortened: (§5)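 Preformed Aβ(1–42) fibrils incubated with compound at 0, 25, 50 or 100 μM for 0 or 14 days. Samples (20 μL plus SDS sample buffer) run on native 13% Tris-tricine gel without SDS, transferred to nitrocellulose at 250 mA for 75 min at 4 °C, blocked in 5% milk, probed with 4G8 and 6E10 plus anti-mouse IgG, ECL detection.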
# [14] = biological target: T1, Amyloid-beta precursor protein; assay: Inhibition of amyloid beta (1 to 42) (unknown origin) assessed as fibril formation at 100 uM incubated with agitation for 1 min every hr measured over 80 hrs by thioflavin-T assay relative to control; set-up: scale not given: the % may be the effect or the level left; procedure, shortened: as §3
# [15] = biological target: T1, Amyloid-beta precursor protein; assay: Inhibition of amyloid beta (1 to 42) (unknown origin) assessed as fibril formation at 25 uM incubated with agitation for 1 min every hr measured over 80 hrs by thioflavin-T assay relative to control; set-up: scale not given: the % may be the effect or the level left; procedure, shortened: as §3
# [16] = test system: SH-SY5Y; assay: Neuroprotective activity against preformed amyloid beta (1 to 42 residues) fibril induced cytotoxicity in human SH-SY5Y cells assessed as protection against amyloid beta (1 to 42 residues) induced cell viability at 50 uM after 24 hrs by LDH assay (reference value: 17%); assay type: functional; procedure, shortened: as §2
# [17] = biological target: T1, Amyloid-beta precursor protein; assay: Disaggregation of amyloid beta (1 to 42 residues) (unknown origin) preformed fibrils up to 100 uM measured on day 14 by Western blot analysis; procedure, shortened: as §5
# [18] = biological target: T1, Amyloid-beta precursor protein; assay: Disaggregation of amyloid beta (1 to 42 residues) (unknown origin) preformed fibrils at 100 uM measured on day 14 by transmission electron microscopy; procedure, shortened: as §4
# [19] = biological target: T1, Amyloid-beta precursor protein; assay: Inhibition of amyloid beta (1 to 42) (unknown origin) assessed as fibril formation up to 100 uM incubated with agitation for 1 min every hr measured over 80 hrs by thioflavin-T assay
# Procedure, shortened: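 Synthetic Aβ(1–42) was dissolved in DMSO and diluted to 50 µM in 20 mM phosphate buffer, pH 7.4 (1.5% final DMSO), with 5 µM ThT. Compound was added at 0.01–100 µM and samples were held at 37 °C, agitated 1 min hourly. Fluorescence (ex 442, em 485 nm) was read over 80 h. Background-subtracted 80 h signal was normalized to Aβ alone and fit to Y=100/(1+10^(X−LogIC50)). Triplicate, SEM.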
# [20] = biological target: T1, Amyloid-beta precursor protein; assay: Disaggregation of amyloid beta (1 to 42 residues) (unknown origin) preformed fibrils incubated with agitation for 1 min every hr measured over 80 hrs by thioflavin-T assay
# Procedure, shortened: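 Preformed Aβ(1–42) fibrils (25 μM; peptide in DMSO diluted into 20 mM PB pH 7.4, shaken at least 4 days) mixed with compound at 0–100 μM and 5 μM ThT. Incubated at 37 °C with 1 min agitation hourly. Fluorescence read at ex 442/em 485 nm, buffer background subtracted. Final signal normalized to fibrils alone; triplicate; IC50 fitted to Y=100/(1+10^(X−LogIC50)).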
structure (smiles),measurement,setting,value
O=C(/C=C/c1ccc(O)c(O)c1)NCc1cn(Cc2ccc(-c3ccc(Cn4cc(CNC(=O)/C=C/c5ccc(O)c(O)c5)nn4)cc3)cc2)nn1,Activity,[1],88.2%
O=C(/C=C/c1ccc(O)c(O)c1)CC(=O)/C=C/c1ccc(O)c(O)c1,Activity,[1],11.5%
O=C(/C=C/c1ccc(O)c(O)c1)O[C@H](Cc1ccc(O)c(O)c1)C(=O)O,Activity,[1],79.1%
C#CCNC(=O)[C@@H](Cc1ccc(O)c(O)c1)OC(=O)/C=C/c1ccc(O)c(O)c1,Activity,[1],107%
O=C(/C=C/c1ccc(O)c(O)c1)NCCOCCOCCNC(=O)/C=C/c1ccc(O)c(O)c1,Activity,[1],64.7%
same,inhibition,[2],inactive
O=C(/C=C/c1ccc(O)c(O)c1)NCCCCc1cn(Cc2ccc(-c3ccc(Cn4cc(CCCCNC(=O)/C=C/c5ccc(O)c(O)c5)nn4)cc3)cc2)nn1,Activity,[1],61.8%
C#CCCCCNC(=O)/C=C/c1ccc(O)c(O)c1,Activity,[1],67.6%
O=C(O)/C=C/c1ccc(O)c(O)c1 [CAFFEIC ACID],MST,[3],26.3 h
same,Activity,[4],20%
same,Activity,[5],5%
same,Activity,[6],Dose-dependent effect
same,Activity,[1],91.2%
same,IC50,[7],15.6 µM
same,inhibition,[7],Dose-dependent effect
same,inhibition,[2],Active
O=C(/C=C/c1ccc(O)c(O)c1)NCCCc1cn(Cc2ccc(-c3ccc(Cn4cc(CCCNC(=O)/C=C/c5ccc(O)c(O)c5)nn4)cc3)cc2)nn1,Activity,[1],112%
O=C(/C=C/c1ccc(O)c(O)c1)O[C@H](Cc1ccc(O)c(O)c1)C(=O)NCc1cn(Cc2ccc(-c3ccc(Cn4cc(CNC(=O)[C@@H](Cc5ccc(O)c(O)c5)OC(=O)/C=C/c5ccc(O)c(O)c5)nn4)cc3)cc2)nn1,Activity,[1],65.1%
O=C(/C=C/c1ccc(O)c(O)c1)NCc1cn(Cc2ccc(Cn3cc(CNC(=O)/C=C/c4ccc(O)c(O)c4)nn3)cc2)nn1,Activity,[1],76.5%
C#CCCCNC(=O)/C=C/c1ccc(O)c(O)c1,Activity,[1],135%
O=C(/C=C/c1ccc(O)c(O)c1)NCCCNC(=O)/C=C/c1ccc(O)c(O)c1,MST,[3],27.3 h
same,Activity,[8],inactive
same,Activity,[4],34%
same,Activity,[9],60%
same,Activity,[10],9%
same,Activity,[11],inactive
same,fold change (FC),[12],2.5
same,Activity,[13],inactive
same,Activity,[14],1%
same,Activity,[5],19%
same,Activity,[15],8%
same,Activity,[16],12%
same,Activity,[17],Active
same,Activity,[6],Dose-dependent effect
same,Activity,[18],Active
same,Activity,[1],52.9%
same,IC50,[7],4.9 µM
same,inhibition,[7],Dose-dependent effect
same,inhibition,[19],Active
same,inhibition,[2],Active
same,Activity,[20],Dose-dependent effect
same,IC50,[20],4.2 µM
COc1cc(/C=C/C(=O)CC(=O)/C=C/c2ccc(O)c(OC)c2)ccc1O [CURCUMIN],MST,[3],25.7 h
same,Activity,[4],20%
same,Activity,[5],inactive
same,Activity,[6],Dose-dependent effect
same,inhibition,[7],Dose-dependent effect
same,inhibition,[2],Active
C#CCNC(=O)/C=C/c1ccc(O)c(O)c1,Activity,[1],79.4%
O=C(/C=C/c1ccc(O)c(O)c1)NCCOCCOCCOCCOCCNC(=O)/C=C/c1ccc(O)c(O)c1,Activity,[1],61.8%
same,inhibition,[2],inactive
O=C(/C=C/c1ccc(O)c(O)c1)NCCOCCOCCOCCNC(=O)/C=C/c1ccc(O)c(O)c1,Activity,[1],79.4%
same,inhibition,[2],inactive
O=C(/C=C/c1ccc(O)c(O)c1)NCCOCCOCCOCCOCCOCCNC(=O)/C=C/c1ccc(O)c(O)c1,Activity,[1],67.6%
same,inhibition,[2],inactive
